Source: publication PMC6634314 (Cell chemical biology, 2019)

How the values were obtained:
[1] = target: YES1 (Homo sapiens, UniProt P07947); experiment: MIB washout assay; type: binding; conditions: H23 cells, 1 μM 4h, MIB pulldown ratio SM1-71/SM1-71-R
[2] = target: T1, AAK1 (Homo sapiens, UniProt Q2M2I8); experiment: MIB washout assay; type: binding; conditions: H23 cells, 1 μM 4h, MIB pulldown ratio SM1-71/SM1-71-R
[3] = target: SRC (Homo sapiens, UniProt P12931); experiment: MIB washout assay; type: binding; conditions: H23 cells, 1 μM 4h, MIB pulldown ratio SM1-71/SM1-71-R
[4] = target: T2, BMP2K (Homo sapiens, UniProt Q9NSY1); experiment: MIB washout assay; type: binding; conditions: H23 cells, 1 μM 4h, MIB pulldown ratio SM1-71/SM1-71-R
[5] = test system: PIK3R4; experiment: MIB washout assay; type: binding, Human; conditions: H23 cells, 1 μM 4h, MIB pulldown ratio SM1-71/SM1-71-R
[6] = test system: DDR1; experiment: MIB washout assay; type: binding, Human; conditions: H23 cells, 1 μM 4h, MIB pulldown ratio SM1-71/SM1-71-R
[7] = test system: MET; experiment: MIB washout assay; type: binding, Human; conditions: H23 cells, 1 μM 4h, MIB pulldown ratio SM1-71/SM1-71-R
[8] = test system: CSNK1E; experiment: MIB washout assay; type: binding, Human; conditions: H23 cells, 1 μM 4h, MIB pulldown ratio SM1-71/SM1-71-R
[9] = test system: PIP4K2C; experiment: MIB washout assay; type: binding, Human; conditions: H23 cells, 1 μM 4h, MIB pulldown ratio SM1-71/SM1-71-R
[10] = test system: AGK; experiment: MIB washout assay; type: binding, Human; conditions: H23 cells, 1 μM 4h, MIB pulldown ratio SM1-71/SM1-71-R
[11] = test system: INSR; experiment: MIB washout assay; type: binding, Human; conditions: H23 cells, 1 μM 4h, MIB pulldown ratio SM1-71/SM1-71-R
[12] = test system: CDK17; experiment: MIB washout assay; type: binding, Human; conditions: H23 cells, 1 μM 4h, MIB pulldown ratio SM1-71/SM1-71-R
[13] = test system: MAP3K11; experiment: MIB washout assay; type: binding, Human; conditions: H23 cells, 1 μM 4h, MIB pulldown ratio SM1-71/SM1-71-R
[14] = test system: HCK; experiment: MIB washout assay; type: binding, Human; conditions: H23 cells, 1 μM 4h, MIB pulldown ratio SM1-71/SM1-71-R
[15] = test system: TGFBR1; experiment: MIB washout assay; type: binding, Human; conditions: H23 cells, 1 μM 4h, MIB pulldown ratio SM1-71/SM1-71-R
[16] = test system: 43 recombinant kinases; experiment: thermal stability shift assay; type: binding; conditions: 21 of 43 recombinant kinases; protein 2 μM, inhibitor 10 μM
[17] = target: MAP2K7 (Homo sapiens, UniProt O14733); experiment: mass shift assay; type: binding; conditions: incubated 4 and 24h
Method in brief: (§1)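 Kinase protein at 0.12 mM in 10 mM HEPES pH 7.5, 500 mM NaCl, incubated with 0.2 mM test compound at 4°C for 4 h and 24 h. Samples were diluted in 0.1% formic acid and desalted on a C3 pre-column. ESI-TOF was run in positive mode at 120 V, and intact mass was obtained by deconvolution to detect the adduct.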

[18] = target: MAPK3 (Homo sapiens, UniProt P27361); experiment: mass shift assay; type: binding; conditions: incubated 4 and 24h
Method in brief: as §1

[19] = target: MAP2K6 (Homo sapiens, UniProt P52564); experiment: mass shift assay; type: binding; conditions: incubated 4 and 24h
Method in brief: as §1

[20] = target: T3, GAK (Homo sapiens, UniProt O14976); experiment: MIB dose-dependent kinase inhibition assay; type: binding; conditions: read-out: IC50 in the MIB assay, H23 cell lysate, overnight 4°C
T3 sequence (O14976 1-1311): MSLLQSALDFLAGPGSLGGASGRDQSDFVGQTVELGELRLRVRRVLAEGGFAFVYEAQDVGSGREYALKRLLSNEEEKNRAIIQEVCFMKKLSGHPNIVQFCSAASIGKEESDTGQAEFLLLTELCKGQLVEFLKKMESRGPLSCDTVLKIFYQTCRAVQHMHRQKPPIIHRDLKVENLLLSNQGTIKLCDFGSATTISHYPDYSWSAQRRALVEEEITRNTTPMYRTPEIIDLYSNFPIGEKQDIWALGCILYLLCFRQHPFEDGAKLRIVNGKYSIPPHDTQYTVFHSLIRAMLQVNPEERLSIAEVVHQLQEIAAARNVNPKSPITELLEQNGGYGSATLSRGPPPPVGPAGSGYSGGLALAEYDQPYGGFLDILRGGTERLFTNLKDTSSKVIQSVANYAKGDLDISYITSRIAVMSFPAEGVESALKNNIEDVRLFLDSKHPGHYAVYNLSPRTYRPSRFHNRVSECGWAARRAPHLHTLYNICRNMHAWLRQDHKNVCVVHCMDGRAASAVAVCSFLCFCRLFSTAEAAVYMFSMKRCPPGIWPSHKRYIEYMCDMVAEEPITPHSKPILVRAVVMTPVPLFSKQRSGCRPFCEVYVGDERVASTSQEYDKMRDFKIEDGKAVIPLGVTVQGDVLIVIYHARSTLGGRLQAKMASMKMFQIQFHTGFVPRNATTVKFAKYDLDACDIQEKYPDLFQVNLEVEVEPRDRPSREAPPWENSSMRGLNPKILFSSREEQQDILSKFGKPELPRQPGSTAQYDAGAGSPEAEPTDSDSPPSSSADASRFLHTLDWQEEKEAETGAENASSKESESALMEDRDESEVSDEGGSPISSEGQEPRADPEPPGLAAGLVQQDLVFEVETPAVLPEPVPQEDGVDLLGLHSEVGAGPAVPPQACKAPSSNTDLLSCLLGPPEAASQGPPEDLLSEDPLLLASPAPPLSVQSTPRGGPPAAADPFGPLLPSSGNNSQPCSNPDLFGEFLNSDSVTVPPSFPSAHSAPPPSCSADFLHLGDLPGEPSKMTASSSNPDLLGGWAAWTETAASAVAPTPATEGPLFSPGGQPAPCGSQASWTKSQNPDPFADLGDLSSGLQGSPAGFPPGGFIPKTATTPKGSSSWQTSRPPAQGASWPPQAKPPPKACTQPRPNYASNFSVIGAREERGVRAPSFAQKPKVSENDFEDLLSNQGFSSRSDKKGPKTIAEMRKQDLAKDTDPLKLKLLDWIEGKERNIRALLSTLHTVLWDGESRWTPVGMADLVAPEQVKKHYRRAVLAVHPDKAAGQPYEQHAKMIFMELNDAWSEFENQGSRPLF

[21] = target: T1, AAK1; experiment: MIB dose-dependent kinase inhibition assay; type: binding; conditions: read-out: IC50 in the MIB assay, H23 cell lysate, overnight 4°C
[22] = target: T2, BMP2K; experiment: MIB dose-dependent kinase inhibition assay; type: binding; conditions: read-out: IC50 in the MIB assay, H23 cell lysate, overnight 4°C
[23] = test system: CDK13; conditions: H23 cells, 1 μM 4h, MIB pulldown ratio SM1-71/SM1-71-R

T1 sequence (Q2M2I8 whole entry): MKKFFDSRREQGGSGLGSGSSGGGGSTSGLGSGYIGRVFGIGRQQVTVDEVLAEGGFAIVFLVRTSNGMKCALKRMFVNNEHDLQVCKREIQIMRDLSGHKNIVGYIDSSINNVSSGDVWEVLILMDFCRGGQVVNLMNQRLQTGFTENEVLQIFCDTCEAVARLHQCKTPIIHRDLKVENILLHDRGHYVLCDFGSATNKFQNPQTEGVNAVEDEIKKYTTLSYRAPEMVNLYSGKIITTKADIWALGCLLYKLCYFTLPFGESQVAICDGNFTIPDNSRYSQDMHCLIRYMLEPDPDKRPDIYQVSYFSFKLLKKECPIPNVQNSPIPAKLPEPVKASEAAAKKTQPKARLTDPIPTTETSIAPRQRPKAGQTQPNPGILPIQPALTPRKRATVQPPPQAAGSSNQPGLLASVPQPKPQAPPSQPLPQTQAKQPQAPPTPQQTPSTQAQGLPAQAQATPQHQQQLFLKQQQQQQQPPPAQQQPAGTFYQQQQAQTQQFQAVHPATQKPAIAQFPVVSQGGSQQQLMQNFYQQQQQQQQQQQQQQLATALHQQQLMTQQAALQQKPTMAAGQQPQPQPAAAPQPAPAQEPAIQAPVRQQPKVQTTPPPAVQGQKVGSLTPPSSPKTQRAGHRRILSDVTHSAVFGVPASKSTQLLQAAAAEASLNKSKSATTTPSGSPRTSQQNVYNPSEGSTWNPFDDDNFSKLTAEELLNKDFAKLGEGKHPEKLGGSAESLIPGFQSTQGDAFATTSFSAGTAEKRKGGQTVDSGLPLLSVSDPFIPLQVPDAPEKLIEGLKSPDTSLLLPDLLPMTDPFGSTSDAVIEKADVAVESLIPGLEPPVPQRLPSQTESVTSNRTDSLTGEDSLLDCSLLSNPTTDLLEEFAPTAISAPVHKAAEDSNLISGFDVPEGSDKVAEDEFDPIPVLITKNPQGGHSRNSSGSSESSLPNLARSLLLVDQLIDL
T2 sequence (Q9NSY1 whole entry): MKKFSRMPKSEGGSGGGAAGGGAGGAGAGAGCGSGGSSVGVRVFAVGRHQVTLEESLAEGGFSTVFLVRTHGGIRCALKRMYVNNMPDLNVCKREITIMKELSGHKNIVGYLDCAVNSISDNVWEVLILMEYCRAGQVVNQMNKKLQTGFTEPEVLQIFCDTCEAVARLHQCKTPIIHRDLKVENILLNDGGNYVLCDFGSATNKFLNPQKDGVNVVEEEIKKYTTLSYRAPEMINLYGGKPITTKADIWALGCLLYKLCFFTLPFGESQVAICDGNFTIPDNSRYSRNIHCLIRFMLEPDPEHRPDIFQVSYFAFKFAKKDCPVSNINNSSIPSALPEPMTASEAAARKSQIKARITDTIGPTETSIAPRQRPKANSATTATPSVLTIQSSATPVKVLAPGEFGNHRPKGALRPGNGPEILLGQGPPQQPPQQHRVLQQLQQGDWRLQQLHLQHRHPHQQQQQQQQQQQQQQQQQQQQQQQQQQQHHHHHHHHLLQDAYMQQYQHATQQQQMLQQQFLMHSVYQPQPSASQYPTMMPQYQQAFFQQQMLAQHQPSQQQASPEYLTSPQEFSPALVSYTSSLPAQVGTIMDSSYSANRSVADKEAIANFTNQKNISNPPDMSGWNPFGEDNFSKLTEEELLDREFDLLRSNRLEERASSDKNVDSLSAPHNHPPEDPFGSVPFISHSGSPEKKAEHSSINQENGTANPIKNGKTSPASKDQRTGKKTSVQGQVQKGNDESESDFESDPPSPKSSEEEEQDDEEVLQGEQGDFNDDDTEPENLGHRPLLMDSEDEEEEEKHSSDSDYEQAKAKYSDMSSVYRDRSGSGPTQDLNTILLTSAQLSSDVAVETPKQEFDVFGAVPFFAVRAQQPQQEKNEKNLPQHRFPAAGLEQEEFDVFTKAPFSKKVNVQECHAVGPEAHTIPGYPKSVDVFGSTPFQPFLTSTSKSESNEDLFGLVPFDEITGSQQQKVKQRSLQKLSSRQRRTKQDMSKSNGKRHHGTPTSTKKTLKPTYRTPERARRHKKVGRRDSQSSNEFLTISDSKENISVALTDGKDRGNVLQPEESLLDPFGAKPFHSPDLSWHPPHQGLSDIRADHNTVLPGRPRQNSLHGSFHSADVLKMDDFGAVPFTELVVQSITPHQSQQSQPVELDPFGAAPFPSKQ
Chain of YES1 (P07947 whole entry): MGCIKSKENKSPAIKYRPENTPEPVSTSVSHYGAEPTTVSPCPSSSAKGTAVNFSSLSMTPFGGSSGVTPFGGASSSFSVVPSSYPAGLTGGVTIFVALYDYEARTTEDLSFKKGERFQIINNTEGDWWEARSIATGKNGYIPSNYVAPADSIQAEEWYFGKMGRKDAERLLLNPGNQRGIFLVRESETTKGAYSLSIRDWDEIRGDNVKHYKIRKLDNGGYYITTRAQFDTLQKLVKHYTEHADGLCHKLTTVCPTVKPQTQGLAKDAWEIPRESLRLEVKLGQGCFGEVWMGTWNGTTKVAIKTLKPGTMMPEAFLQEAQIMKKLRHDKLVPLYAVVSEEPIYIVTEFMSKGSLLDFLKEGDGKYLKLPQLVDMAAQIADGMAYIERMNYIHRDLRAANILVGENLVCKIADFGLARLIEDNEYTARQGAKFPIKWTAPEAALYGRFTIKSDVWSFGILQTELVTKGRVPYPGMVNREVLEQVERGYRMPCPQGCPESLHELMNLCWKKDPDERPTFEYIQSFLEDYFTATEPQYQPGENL
Chain of SRC (P12931 whole entry): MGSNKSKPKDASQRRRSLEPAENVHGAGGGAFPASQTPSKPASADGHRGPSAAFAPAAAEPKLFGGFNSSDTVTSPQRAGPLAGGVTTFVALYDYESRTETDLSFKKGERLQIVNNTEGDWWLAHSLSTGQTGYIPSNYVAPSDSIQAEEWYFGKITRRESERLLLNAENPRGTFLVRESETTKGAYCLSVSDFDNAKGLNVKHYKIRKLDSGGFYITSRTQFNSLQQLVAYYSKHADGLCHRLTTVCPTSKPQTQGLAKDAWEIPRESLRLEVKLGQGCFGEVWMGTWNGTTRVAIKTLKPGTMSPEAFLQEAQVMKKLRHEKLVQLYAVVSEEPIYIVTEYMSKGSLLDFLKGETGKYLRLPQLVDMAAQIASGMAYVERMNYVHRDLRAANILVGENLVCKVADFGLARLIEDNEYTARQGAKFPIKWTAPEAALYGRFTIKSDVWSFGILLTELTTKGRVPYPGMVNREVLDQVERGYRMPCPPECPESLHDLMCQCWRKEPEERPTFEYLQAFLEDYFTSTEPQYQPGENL
Chain of MAPK3 (P27361 whole entry): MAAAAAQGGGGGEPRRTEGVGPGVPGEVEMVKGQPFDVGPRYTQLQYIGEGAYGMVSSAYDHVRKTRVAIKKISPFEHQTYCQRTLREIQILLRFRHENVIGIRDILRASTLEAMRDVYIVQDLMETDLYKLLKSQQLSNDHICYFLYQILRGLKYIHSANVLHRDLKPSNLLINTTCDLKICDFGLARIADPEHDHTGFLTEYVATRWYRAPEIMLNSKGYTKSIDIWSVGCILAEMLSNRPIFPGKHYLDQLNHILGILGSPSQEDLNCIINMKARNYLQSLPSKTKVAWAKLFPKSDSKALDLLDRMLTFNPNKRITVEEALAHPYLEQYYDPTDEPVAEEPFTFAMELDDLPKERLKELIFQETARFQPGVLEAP
Chain of MAP2K7 (O14733 whole entry, species assumed): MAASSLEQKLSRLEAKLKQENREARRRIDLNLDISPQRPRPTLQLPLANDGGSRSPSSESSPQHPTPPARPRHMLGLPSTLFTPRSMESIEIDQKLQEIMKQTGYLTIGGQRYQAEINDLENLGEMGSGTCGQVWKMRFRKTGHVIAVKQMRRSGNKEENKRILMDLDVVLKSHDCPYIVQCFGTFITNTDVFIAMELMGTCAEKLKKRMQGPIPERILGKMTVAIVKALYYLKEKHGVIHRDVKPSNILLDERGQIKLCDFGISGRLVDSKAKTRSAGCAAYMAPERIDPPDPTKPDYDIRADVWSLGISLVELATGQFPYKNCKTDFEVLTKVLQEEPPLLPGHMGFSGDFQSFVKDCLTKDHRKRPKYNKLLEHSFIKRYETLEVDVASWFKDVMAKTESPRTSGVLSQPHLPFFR
Chain of MAP2K6 (P52564 whole entry, species assumed): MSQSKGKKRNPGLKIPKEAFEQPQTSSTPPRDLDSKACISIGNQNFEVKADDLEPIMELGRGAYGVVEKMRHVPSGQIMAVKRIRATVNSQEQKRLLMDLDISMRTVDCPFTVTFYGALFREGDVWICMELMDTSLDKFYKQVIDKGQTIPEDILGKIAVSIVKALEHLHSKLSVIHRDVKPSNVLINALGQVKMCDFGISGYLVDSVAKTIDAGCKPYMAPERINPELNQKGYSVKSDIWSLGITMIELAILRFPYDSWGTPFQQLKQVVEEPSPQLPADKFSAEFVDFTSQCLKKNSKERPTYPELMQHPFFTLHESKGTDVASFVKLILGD

C=CC(=O)Nc1ccccc1Nc1nc(Nc2ccc(N3CCN(C)CC3)cc2)ncc1Cl [SM1-71] showed a BI-0h ([1]; 0h post-washout) of 0.21, a BI-6h ([1]; 6h post-washout) of 0.1 and a BI-0h ([2]; 0h post-washout) of 0.27. The BI-6h ([2]; 6h post-washout) was 0.32, the BI-0h ([3]; 0h post-washout) was 0.19 and the BI-6h ([3]; 6h post-washout) was 0.13. It also gave a BI-0h ([4]; 0h post-washout) of 0.23, a BI-6h ([4]; 6h post-washout) of 0.27 and a BI-0h ([5]; 0h post-washout) of 0.36. For the same compound, the BI-6h ([5]; 6h post-washout) was 0.47, the BI-0h ([6]; 0h post-washout) was 0.68 and the BI-6h ([6]; 6h post-washout) was 0.59. The BI-0h ([7]; 0h post-washout) was 0.75, the BI-6h ([7]; 6h post-washout) was 0.53 and the BI-0h ([8]; 0h post-washout) was 0.79. For the same compound, the BI-6h ([8]; 6h post-washout) was 0.58, the BI-0h ([9]; 0h post-washout) was 0.8 and the BI-6h ([9]; 6h post-washout) was 0.6. The BI-0h ([10]; 0h post-washout) was 0.66, the BI-6h ([10]; 6h post-washout) was 0.5 and the BI-0h ([11]; 0h post-washout) was 0.52. For the same compound, the BI-6h ([11]; 6h post-washout) was 0.76, the BI-0h ([12]; 0h post-washout) was 0.46 and the BI-6h ([12]; 6h post-washout) was 0.76. For the same compound, the BI-0h ([13]; 0h post-washout) was 0.6, the BI-6h ([13]; 6h post-washout) was 0.76 and the BI-0h ([14]; 0h post-washout) was 1.3. It also gave a BI-6h ([14]; 6h post-washout) of 0.85, a BI-0h ([15]; 0h post-washout) of 1.09 and a BI-6h ([15]; 6h post-washout) of 0.8. The ΔTm shifts [16] was > 6 °C, the “covalent adduct formation (mass shift)” value [17] was “formed covalent adducts” and the “covalent adduct formation (mass shift)” value [18] was “formed covalent adducts”. For the same compound, the “covalent adduct formation (mass shift)” value [19] was “formed covalent adducts”, the IC50 [20] was < 10 nM and the IC50 [21] was < 10 nM. The IC50 [22] was < 10 nM, the BI-0h ([23]; 0h post-washout) was 0.57 and the BI-6h ([23]; 6h post-washout) was 0.57.
